Data set [1] has as its target T1, human UGT1A1 (Homo sapiens, UniProt P22309).
T1 sequence (P22309 26-533): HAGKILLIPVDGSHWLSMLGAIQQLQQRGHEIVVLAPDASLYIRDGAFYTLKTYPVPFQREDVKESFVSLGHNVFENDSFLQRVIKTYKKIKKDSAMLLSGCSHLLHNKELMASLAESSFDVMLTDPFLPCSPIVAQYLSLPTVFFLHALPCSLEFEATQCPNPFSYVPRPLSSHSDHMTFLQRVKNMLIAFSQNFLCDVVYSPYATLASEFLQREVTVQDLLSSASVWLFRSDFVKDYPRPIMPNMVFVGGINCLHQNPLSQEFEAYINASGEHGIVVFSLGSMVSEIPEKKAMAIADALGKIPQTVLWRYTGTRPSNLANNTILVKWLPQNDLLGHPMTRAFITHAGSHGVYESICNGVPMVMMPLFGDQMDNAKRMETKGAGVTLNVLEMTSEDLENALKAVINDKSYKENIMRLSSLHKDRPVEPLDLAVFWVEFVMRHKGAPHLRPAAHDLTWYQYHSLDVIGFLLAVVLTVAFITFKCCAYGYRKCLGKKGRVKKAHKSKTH
Put plainly: Mutual glucuronidation inhibition. As to conditions: for Vmax: n=3; for Ki: mixed-type inhibition; for type of inhibition of UGT1A1-mediated glucuronidation: best fit by R2 and AIC, Lineweaver-Burk plots; for decrease of apparent Vmax of glucuronidation versus control: substrate glucuronidation in presence of increasing 3,7,4′THF, up to 5 μM. The data set is classed as biochemical.

Data set [2] deals with T1, human UGT1A1. Nature of the data set: Glucuronidation kinetics with expressed human UGT1A1 Supersomes. Type of data set: in vitro ADME. The essentials:
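Recombinant human UGT1A1 Supersomes (26.5~53.0 µg protein/mL final) with MgCl2 0.88 mM, saccharolactone 4.4 mM, alamethicin 0.022 mg/mL and UDPGA 3.5 mM (added last) in 50 mM potassium phosphate, pH 7.4. Test compound at 0–10 µM final. Incubated 37°C for 15~120 min, then stopped with acetonitrile/acetic acid. Glucuronide quantified by UPLC in triplicate. Rates were fitted to Michaelis-Menten, substrate-inhibition or Hill equations with 1/y weighting.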

Where [3] appears, read: glucuronide formation in presence of 3,7,4′THF 0.313 μM.
Setting [4] is: glucuronide formation in presence of 3,7,4′THF 0.625 μM.
The mark [5] stands for this setting: glucuronide formation in presence of 3,7,4′THF 1.25 μM.
Where [6] appears, read: glucuronide formation in presence of 3,7,4′THF 5 μM.
Setting [7] is: glucuronide formation, 3,7,4′THF 0 μM (absence of inhibitor).
Setting [8] is: Ki (inhibition of 3,7,4′THF-3-O-G formation), substrate 3,7,4′THF, 3-O-glucuronidation.
Where [9] appears, read: Ki (inhibition of 3,7,4′THF-7-O-G formation), substrate 3,7,4′THF, 7-O-glucuronidation.

Eight compounds from publication PMC3953455 (Molecular pharmaceutics, 2013) can be followed below.

Turning to `O=C(O)[C@H]1O[C@@H](Oc2c(-c3ccccc3)oc3ccccc3c2=O)[C@H](O)[C@@H](O)[C@@H]1O` [3HF-O-G, 3HF-O-glucuronide], the Vmax in data set [1] (setting [3]) came to 1.63 ± 0.07 nmol/mg/min; in data set [1] (setting [4]) it was 1.67 ± 0.03 nmol/mg/min; in data set [1] (setting [5]), 2.05 ± 0.13 nmol/mg/min; in data set [1] (setting [6]), 0.44 ± 0.16 nmol/mg/min; in data set [1] (setting [7]) it was 2.00 ± 0.05 nmol/mg/min.

Turning to `O=C(O)[C@H]1O[C@@H](Oc2ccc(-c3cc(=O)c4ccccc4o3)cc2)[C@H](O)[C@@H](O)[C@@H]1O` [4′HF-O-G, 4′HF-O-glucuronide], the Vmax in data set [1] (setting [3]) is 0.63 ± 0.02 nmol/mg/min; in data set [1] (setting [4]), 0.61 ± 0.02 nmol/mg/min; in data set [1] (setting [5]), 0.58 ± 0.01 nmol/mg/min; in data set [1] (setting [6]), 0.14 ± 0.01 nmol/mg/min; in data set [1] (setting [7]), 0.68 ± 0.02 nmol/mg/min.

With `O=C(O)[C@H]1O[C@@H](Oc2ccc(-c3oc4cc(O)ccc4c(=O)c3O)cc2)[C@H](O)[C@@H](O)[C@@H]1O` [3,7,4′THF-4′-O-G, 3,7,4′THF-4′-O-glucuronide], the “detection of glucuronide in UGT1A1 reaction mixtures” value in data set [2] (3,7,4′THF incubated with human UGT1A1) was “not detected”.

For the compound `O=c1c(O)c(-c2ccccc2)oc2ccccc12` [3HF, 3-Hydroxyflavone], the Ki in data set [1] (setting [8]) is 4.14 ± 1.24 µM; in data set [1] (setting [9]) it was 9.04 ± 2.72 µM. Besides, in data set [1], the “type of inhibition of UGT1A1-mediated glucuronidation” value was “mixed-type inhibitors”. For the same compound, the “decrease of apparent Vmax of glucuronidation versus control” value (“decrease” below) in data set [1] is at most 4.6 times.

For the compound `O=c1cc(-c2ccc(O)cc2)oc2ccccc12` [4′HF, 4′-hydroxyflavone], in data set [1] (setting [8]), affinity was put at a Ki of 3.66 ± 0.77 µM. In data set [1] (setting [9]), this compound yielded a Ki of 6.22 ± 1.74 µM. In data set [1], the “type of inhibition of UGT1A1-mediated glucuronidation” value was “mixed-type inhibitors” and the “decrease” value is at most 5.0 times.

Take `O=c1cc(-c2ccccc2)oc2cc(O)ccc12` [7HF, 7-hydroxyflavone]: the results for the Ki in data set [1] (setting [8]) and in data set [1] (setting [9]) were 1.77 ± 0.72 µM and 4.33 ± 1.6 µM, respectively. In data set [1], the “type of inhibition of UGT1A1-mediated glucuronidation” value is “mixed-type inhibitors”. In data set [1], the “decrease” value is given as at most 2.4 times.

On to `O=c1c(O)c(-c2ccc(O)cc2)oc2cc(O)ccc12` [3,7,4′THF, 3,7,4′-trihydroxyflavone], for which the “Ki of substrate inhibition” value in data set [2] (substrate inhibition pattern of 3,7,4′THF in the absence of three MHFs) is “approximately 1 μM”. Moreover, the Ki came to 0.51 ± 0.15 µM in data set [1] (Ki (inhibition of glucuronidation of 3HF), substrate 3HF) and 1.29 ± 0.33 µM in data set [1] (Ki (inhibition of glucuronidation of 7HF), substrate 7HF). The “type of inhibition of UGT1A1-mediated glucuronidation” value in data set [1] is “mixed-type inhibition”.

Take `O=C(O)[C@H]1O[C@@H](Oc2ccc3c(=O)cc(-c4ccccc4)oc3c2)[C@H](O)[C@@H](O)[C@@H]1O` [7HF-O-G, 7HF-O-glucuronide]: the Vmax in data set [1] (setting [3]) stood at 1.27 ± 0.03 nmol/mg/min; in data set [1] (setting [4]), 1.16 ± 0.03 nmol/mg/min; in data set [1] (setting [5]), 0.99 ± 0.07 nmol/mg/min; in data set [1] (setting [6]) it was 0.59 ± 0.07 nmol/mg/min; in data set [1] (setting [7]), 1.40 ± 0.05 nmol/mg/min.

As usually defined, the Vmax is the rate approached at saturating substrate. As a reminder, the Ki is the equilibrium dissociation constant of an inhibitor or competing ligand from its target.
